Converted amounts (≈) assume the structure as drawn.
Assays:
Mus musculus [1] = experiment: Inhibitory effects on arachidonic acid (AA) induced mouse ear edema at a dose of 100 ug/ear; format: functional
Outline: (§1)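 Male ICR mice (30–40 g, 10–15 per group). Compound in 25 μL acetone/pyridine/water 97:2:1 with arachidonic acid (50 mg/mL) applied to inner surface of one ear. After 1 h, CO2 sacrifice, 6-mm disk punched, edema measured as change in wet weight versus controls.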

Mus musculus [2] = species on record: Mus musculus; experiment: Inhibitory effects on delayed type hypersensitive reaction in mouse ears at a dose of 300 ug/site; format: functional
Outline: (§2)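 ICR mice, 10 or 12 per group, sensitized by abdominal swabbing with 0.1 mL antigen in acetone (7% picryl chloride or 1% OXA). DTH response assessed in mouse ears.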

Rattus norvegicus [3] = species on record: Rattus norvegicus; experiment: Evaluated for its antioxidative effect using the thiobarbituric acid (TBA) method in rat; format: functional
Outline: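 Test sample in 67 mM phosphate buffer pH 7.4 mixed with 10% male Wistar rat (300–400 g) forebrain homogenate. Shaken 1 h at 37 °C, deproteinated with 20% TCA. Supernatant heated 10 min at 100 °C with 1.2% thiobarbiturate; absorbance read at 532 nm.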

Rattus norvegicus [4] = species on record: Rattus norvegicus; experiment: Compound was evaluated for its inhibitory effects on passive cutaneous anaphylaxis in rats at a dose of 1 mg/site; format: functional
Outline: (§3)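 Male SD rats, eight per group, sensitized intradermally at two dorsal sites with 0.05 mL anti-ovalbumin rat IgE serum diluted 1:8 in 0.9% saline. Compound applied topically to those sites 5 h before iv challenge 48 h later with 2 mg ovalbumin plus 5 mg Evans blue in 1 mL. Extravasated dye measured 30 min later; percent inhibition versus control group.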

Mus musculus [5] = experiment: Evaluated for its inhibitory effects on 12-O-tetradecanoylphorbol-13-acetate (TPA) -induced edema in mouse ear at a dose of 100 ug/site; format: functional
Outline: (§4)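 Male ICR mice, 30–40 g, 10–15 per group. Test compound applied in 25 μL acetone/pyridine/water 97:2:1 containing TPA (200 μg/mL) to the inner surface of one ear. Killed with CO2 5 h later; 6-mm ear punch weighed wet for edema. ED50 taken from three-point dose titration curves.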

Rattus norvegicus [6] = species on record: Rattus norvegicus; experiment: Inhibitory effects on passive cutaneous anaphylaxis in rats at a dose of 1 mg/site; format: functional; outline: as §3
Cavia porcellus [7] = experiment: Compound was evaluated for maximization test in guinea pigs and the edema was observed for the experiment 0; format: functional
Outline: (§5)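 Maximization test in guinea pigs with the dorsal neck region clipped and then shaved. Skin reactions were read at 24 and 48 h. Erythema was graded 0–4 and edema 0–3, and values are counts of animals at each grade. Groups held 6 animals, or 4 in the control-paired group.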

Cavia porcellus [8] = experiment: Compound was evaluated for maximization test in guinea pigs and the edema was observed for the experiment 2;4/4; format: functional; outline: as §5
Cavia porcellus [9] = experiment: Compound was evaluated for maximization test in guinea pigs and the edema was observed for the experiment 3; format: functional; outline: as §5
Cavia porcellus [10] = species on record: Cavia porcellus; experiment: Compound was evaluated for maximization test in guinea pigs and the erythema was observed for the experiment 4;0/2; format: functional; outline: as §5
Cavia porcellus [11] = experiment: Compound was evaluated for maximization test in guinea pigs and the edema was observed for the experiment 1; format: functional; outline: as §5
Cavia porcellus [12] = species on record: Cavia porcellus; experiment: Compound was evaluated for maximization test in guinea pigs and the erythema was observed for the experiment 0; format: functional; outline: as §5
Cavia porcellus [13] = species on record: Cavia porcellus; experiment: Compound was evaluated for maximization test in guinea pigs and the erythema was observed for the experiment 1; format: functional; outline: as §5
Cavia porcellus [14] = species on record: Cavia porcellus; experiment: Compound was evaluated for maximization test in guinea pigs and the erythema was observed for the experiment 2;3/0; format: functional; outline: as §5
Cavia porcellus [15] = species on record: Cavia porcellus; experiment: Compound was evaluated for maximization test in guinea pigs and the erythema was observed for the experiment 3;1/2; format: functional; outline: as §5
Oryctolagus cuniculus [16] = species on record: Oryctolagus cuniculus; experiment: Compound was evaluated for primary irritation test by applying at the abraded site and the average score was reported. Number of animals tested =6; format: toxicity, organism-based; conditions: rabbit, in vivo, topical_or_ocular
Outline: (§6)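 Rabbit backs shaved and depilated; 0.5 g compound applied to four sites (two intact, two abraded) under gauze for 24 h. Sites examined grossly 24 and 72 h after removing covering; scored by Draize method.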

Oryctolagus cuniculus [17] = species on record: Oryctolagus cuniculus; experiment: Compound was evaluated for primary irritation test by applying at the intact site and the average score was reported. Number of animals tested =6; format: toxicity, organism-based; conditions: rabbit, in vivo, topical_or_ocular; outline: as §6
Mus musculus [18] = experiment: Compound was evaluated for its inhibitory effects on 12-O-tetradecanoylphorbol-13-acetate (TPA) -induced edema in mouse ear at a dose of 100 ug/site; format: functional; outline: as §4
Mus musculus [19] = experiment: Compound was evaluated for its inhibitory effects on arachidonic acid (AA) induced mouse ear edema at a dose of 100 ug/ear; format: functional; outline: as §1
Mus musculus [20] = species on record: Mus musculus; experiment: Compound was evaluated for its inhibitory effects on delayed type hypersensitive reaction in mouse ears at a dose of 300 ug/site; format: functional; outline: as §2
Rattus norvegicus [21] = species on record: Rattus norvegicus; experiment: Compound was evaluated for its inhibitory effects on passive cutaneous anaphylaxis in rats at a dose of 2.5 mg/site; format: functional; outline: as §3
Oryctolagus cuniculus [22] = species on record: Oryctolagus cuniculus; experiment: Compound was evaluated for primary irritation test by applying at the intact site and the average score was reported. Number of animals tested =6.; format: toxicity, organism-based; conditions: rabbit, in vivo, topical_or_ocular; outline: as §6
Rattus norvegicus [23] = species on record: Rattus norvegicus; experiment: Compound was evaluated for its inhibitory effects on passive cutaneous anaphylaxis in rats at a dose of 1 (mg / site).; format: functional; outline: as §3
Rattus norvegicus [24] = species on record: Rattus norvegicus; experiment: Compound was evaluated for its inhibitory effects on passive cutaneous anaphylaxis in rats at a dose of 2.5 (mg / site).; format: functional; outline: as §3
Mus musculus [25] = species on record: Mus musculus; experiment: Compound was evaluated for its effective dose to inhibit oxazolone- induced delayed type hypersensitivity
Mus musculus [26] = experiment: Compound was evaluated for its inhibitory effects on 12-O-tetradecanoylphorbol-13-acetate -induced edema.
Mus musculus [27] = species on record: Mus musculus; experiment: Compound was evaluated for its effective dose to inhibit picryl chloride induced delayed type hypersensitivity.
Mus musculus [28] = experiment: Compound was evaluated for its inhibitory effects on arachidonic acid induced ear edema at a dose of 100 (ug / ear)
Mus musculus [29] = species on record: Mus musculus; experiment: Compound was evaluated for its effective dose to inhibit oxazolone- induced delayed type hypersensitivity; format: functional; outline: as §2
Mus musculus [30] = species on record: Mus musculus; experiment: Compound was evaluated for its effective dose to inhibit picryl chloride induced delayed type hypersensitivity; format: functional; outline: as §2
Mus musculus [31] = experiment: Compound was evaluated for its inhibitory effects on 12-O-tetradecanoylphorbol-13-acetate -induced edema; format: functional; outline: as §4
Mus musculus [32] = experiment: Compound was evaluated for its inhibitory effects on arachidonic acid induced ear edema at a dose of 100 (ug / ear); format: functional; outline: as §1

SMILES	Inhibition (Mus musculus [1]) [%]	Inhibition (Mus musculus [2]) [%]	IC50 (Rattus norvegicus [3]) [µg/mL]	Inhibition (Mus musculus [5]) [%]	Inhibition (Rattus norvegicus [6]) [%]	also measured
Cc1ccc(O)c(NCCCN2CCC(OC(c3ccccc3)c3ccccc3)CC2)c1	61.8	28.1	0.036 (≈ 0.0836 µM)	–	–	Inhibition (Rattus norvegicus [4]): 28.3%
Cc1ccc(O)c(NCCCN2CCC(C(O)(c3ccc(F)cc3)c3ccc(F)cc3)CC2)c1	–	–	0.025 (≈ 0.0536 µM)	86.9	25.4	–
O=[N+]([O-])c1ccc(Cl)c([N+](=O)[O-])c1	–	–	–	–	–	Edema (Cavia porcellus [7]): 0; Edema (Cavia porcellus [8]): 4; Edema (Cavia porcellus [9]): 0; Erythema (Cavia porcellus [10]): 0; Edema (Cavia porcellus [11]): 0; Erythema (Cavia porcellus [12]): 0; Erythema (Cavia porcellus [13]): 0; Erythema (Cavia porcellus [14]): 3; Erythema (Cavia porcellus [15]): 1
Cc1ccc(O)c(N(CCCN2CCC(C(O)(c3ccccc3)c3ccccc3)CC2)C(C)C)c1	–	–	0.79 (≈ 1.67 µM)	39.2	–	–
Cc1ccc(O)c(NCCCN2CCC(C(O)(c3ccccc3)c3ccc(Cl)cc3)CC2)c1 (stereo not given)	43.7	80.4	0.041 (≈ 0.0882 µM)	97.5	39.2	Average score (Oryctolagus cuniculus [16]): 0; Average score (Oryctolagus cuniculus [17]): 0
Cc1ccc(O)c(NCCCN2CCC(OC(c3ccc(F)cc3)c3ccc(F)cc3)CC2)c1	49.8	59.3	0.028 (≈ 0.06 µM)	61.8	39	–
Cc1c(C)c2c(c(C)c1O)CC[C@@](C)(CCC[C@H](C)CCC[C@H](C)CCCC(C)C)O2 [ALPHA-TOCOPHEROL]	–	–	0.87 (≈ 2.02 µM)	–	–	–
Cc1ccc(O)c(NCCCN2CCN(C(c3ccccc3)c3ccccc3)CC2)c1	51	79.3	0.038 (≈ 0.0914 µM)	–	11.2	–
CC(C(=O)O)c1ccc(C(=O)c2cccs2)cc1 (stereo not given) [SUPROFEN]	–	–	–	–	-0.7	ED50 (Mus musculus [18]): 123.2 µg/mL (≈ 473 µM); ED50 (Mus musculus [19]): 15.4 µg/mL (≈ 59.2 µM); ED50 (Mus musculus [20]): >300 µg/mL; Inhibition (Rattus norvegicus [21]): 16.9%
Cc1ccc(O)c(N(C)CCCN2CCN(C(c3ccccc3)c3ccccc3)CC2)c1	–	–	0.3 (≈ 0.698 µM)	50.9	–	–
Cc1ccc(O)c(N(CCCN2CCN(C(c3ccccc3)c3ccccc3)CC2)C(C)C)c1	–	–	0.29 (≈ 0.634 µM)	42.6	–	–
CC(C)(C)c1ccc(O)c(NCCCN2CCN(C(c3ccccc3)c3ccc(Cl)cc3)CC2)c1 (stereo not given)	38	60.6	0.068 (≈ 0.138 µM)	82.4	12.6	–
Cc1ccc(O)c(N(CCCN2CCN(C(c3ccccc3)c3ccc(Cl)cc3)CC2)C(C)C)c1 (stereo not given)	–	–	0.44 (≈ 0.894 µM)	44.4	–	–
Cc1ccc(O)c(NCCN2CCN(C(c3ccccc3)c3ccccc3)CC2)c1	48.1	62	0.045 (≈ 0.112 µM)	75.3	32.8	–
Cc1ccc(O)c(NCCCN2CCN(C(c3ccccc3)c3ccc(Cl)cc3)CC2)c1 (stereo not given)	67.7	62	0.12 (≈ 0.267 µM)	–	48.5	Average score (Oryctolagus cuniculus [16]): 0; Average score (Oryctolagus cuniculus [17]): 0
Cc1ccc(O)c(NCCCN2CCCN(C(c3ccccc3)c3ccc(Cl)cc3)CC2)c1 (stereo not given)	50.3	–	0.013 (≈ 0.028 µM)	87	36.4	–
Cc1ccc(O)c(NCCCN2CCN(C(c3ccc(Cl)cc3)c3ccc(Cl)cc3)CC2)c1	–	–	0.48 (≈ 0.991 µM)	58.2	–	–
CC(C)N(CCCN1CCN(C(c2ccccc2)c2ccc(Cl)cc2)CC1)c1cc(C(C)(C)C)ccc1O (stereo not given)	–	–	0.39 (≈ 0.73 µM)	40.3	–	–
Cc1ccc(O)c(NCCCN2CCC(C(O)(c3ccccc3)c3ccccc3)CC2)c1	61.5	77	0.029 (≈ 0.0673 µM)	89	36.8	Average score (Oryctolagus cuniculus [22]): 0; Average score (Oryctolagus cuniculus [16]): 0
C[C@]12CCC(=O)C=C1CCC1[C@@H]2[C@@H](O)C[C@@]2(C)[C@H]1CC[C@]2(O)C(=O)CO (single isomer, unassigned) [HYDROCORTISONE]	–	–	–	–	–	Inhibition (Rattus norvegicus [23]): 6.99%; Inhibition (Rattus norvegicus [24]): -16.4%; ED50 (Mus musculus [25]): 3.43 µg/mL (≈ 9.46 µM); ED50 (Mus musculus [26]): 6.69 µg/mL (≈ 18.5 µM); ED50 (Mus musculus [27]): 1.2 µg/mL (≈ 3.31 µM); ED50 (Mus musculus [28]): 3.09 µg/mL (≈ 8.52 µM)
Cc1ccc(O)c(N(C)CCCN2CCN(C(c3ccccc3)c3ccc(Cl)cc3)CC2)c1 (stereo not given)	–	–	0.27 (≈ 0.582 µM)	51.8	–	–
Cc1ccc(O)c(N(CCCN2CCN(C(c3ccc(Cl)cc3)c3ccc(Cl)cc3)CC2)C(C)C)c1	–	–	2.2 (≈ 4.18 µM)	26.4	–	–
Cc1ccc(O)c(N(CCCN2CCC(C(O)(c3ccccc3)c3ccc(Cl)cc3)CC2)C(C)C)c1 (stereo not given)	48.5	18.7	1 (≈ 1.97 µM)	89.3	48.3	–
Cc1ccc(O)c(NCCCN2CCC(OC(c3ccccc3)c3ccc(Cl)cc3)CC2)c1 (stereo not given)	53.6	31.3	0.084 (≈ 0.181 µM)	86	26	–
CN(C)CCOC(c1ccccc1)c1ccccc1 [DIPHENHYDRAMINE]	–	–	–	–	27.9	ED50 (Mus musculus [18]): >300 µg/mL; ED50 (Mus musculus [19]): >300 µg/mL; ED50 (Mus musculus [20]): >300 µg/mL; Inhibition (Rattus norvegicus [21]): 52.8%
Cc1ccc(O)c(N(CCCN2CCN(C(c3ccc(F)cc3)c3ccc(F)cc3)CC2)C(C)C)c1	–	–	1.2 (≈ 2.43 µM)	24.2	–	–
Cc1ccc(O)c(NCCCN2CCN(C(c3ccc(F)cc3)c3ccc(F)cc3)CC2)c1	51	79.2	0.1 (≈ 0.221 µM)	–	31.7	ED50 (Mus musculus [29]): 47.8 µg/mL (≈ 106 µM); ED50 (Mus musculus [30]): 52.9 µg/mL (≈ 117 µM); ED50 (Mus musculus [31]): 47 µg/mL (≈ 104 µM); ED50 (Mus musculus [32]): 107.9 µg/mL (≈ 239 µM); Average score (Oryctolagus cuniculus [16]): 0; Average score (Oryctolagus cuniculus [17]): 0; Inhibition (Rattus norvegicus [21]): 51.9%

Source: ChEMBL document CHEMBL1127556, “Synthesis and topical antiinflammatory and antiallergic activities of antioxidant o-aminophenol derivatives” (J Med Chem, 1994)
